# Assay outcomes deposited in PubChem by Broad Institute.
# ERp5 inh = ERp5 (human) disulfide isomerase inhibition. 350,000 tested, 0.05% active. ERp5 insulin aggregation, absorbance 650 nm, 90 min. inhibition, % at 9.99 µM. Q15084;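 active means mean replicate inhibition above about 25%, with every replicate also reaching it, limit read from the data, passing the limit was not always enough; inconclusive means only one of those two criteria met; inactive means neither criterion met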
# Target sequence (Q15084 whole entry, looked up): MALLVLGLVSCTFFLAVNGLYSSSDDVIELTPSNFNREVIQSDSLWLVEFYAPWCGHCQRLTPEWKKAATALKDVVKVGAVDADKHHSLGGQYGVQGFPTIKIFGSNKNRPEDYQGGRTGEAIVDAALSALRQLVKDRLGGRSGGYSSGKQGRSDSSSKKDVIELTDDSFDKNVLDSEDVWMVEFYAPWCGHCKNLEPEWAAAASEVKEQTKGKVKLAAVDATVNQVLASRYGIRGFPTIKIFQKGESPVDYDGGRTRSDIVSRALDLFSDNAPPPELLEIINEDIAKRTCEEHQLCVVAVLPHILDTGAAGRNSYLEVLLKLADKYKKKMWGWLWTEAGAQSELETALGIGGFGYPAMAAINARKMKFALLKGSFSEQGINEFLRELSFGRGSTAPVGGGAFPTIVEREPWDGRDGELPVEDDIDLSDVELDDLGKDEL
# PDI inh = blocks human protein disulfide isomerase activity; P07237; PDI insulin aggregation turbidity, A650, 90 min; inhibition, % at 10 µM; 350,000 tested, 0.052% active; AID 588391;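 active means mean inhibition across replicates of 30% or more, whatever share of single replicates reach that level; inconclusive means mean inhibition below 30% while every single replicate reaches 30%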
# ARNT-TACC3 inh = ARNT/TACC3 interaction disruption; 390,000 tested, 0.66% active; inhibition, % at 9.99 µM; AlphaScreen His-ARNT PAS-B/GST-TACC3 binding, luminescence; TACC3 fragment carries E629A point mutation; Q9Y6A5;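 active means mean inhibition of replicates at least 50% and at least half of replicates each reaching 50%; inconclusive means half or more replicates reach 50% but mean below 50%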;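 further: 0% = complete ARNT plus TACC3 wells and 100% = ARNT alone without TACC3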
# FGF22 binding = binders of recombinant human FGF22 by thermal shift. SYPRO orange fluorescence; percent of sucrose octasulfate shift, DMSO zero. activity (Tm shift, normalised), % at 9.99 µM. AID 651658. 340,000 tested, 1.5% active. Q9HCT0;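 active means mean Tm shift, scaled 0 neutral to 100 positive control, at about 1.3% or above, every replicate too, limit read from the data; inconclusive means no clear call, values can overlap the other calls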
# Target sequence (Q9HCT0 whole entry, looked up): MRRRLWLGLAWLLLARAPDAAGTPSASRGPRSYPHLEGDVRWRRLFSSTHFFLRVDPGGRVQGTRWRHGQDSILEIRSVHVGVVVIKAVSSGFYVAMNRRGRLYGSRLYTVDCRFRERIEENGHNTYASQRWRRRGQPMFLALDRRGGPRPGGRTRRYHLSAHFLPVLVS
# FN deposit inh = fibronectin deposition inhibition; 350,000 tested, 0.086% active; AH1F fibroblasts, Alexa488-fibronectin deposition fluorescence, overnight; inhibition, % at 12.6 µM; AID 743247;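 active means mean inhibition across replicates of 30% or more, regardless of how many single replicates reach that level; inconclusive means mean under 30% yet at least half of replicates reach 30%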;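 further: positive control wells lacked labelled fibronectin entirely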
#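 Assay system: AH1F fibroblasts assembling fluorescent fibronectin matrix; Amount: 10000 AH1F cells per well; Buffer or medium: DMEM, 2% serum; Probe or stimulus: Alexa488-fibronectin, 24 nM final in well; Doses: single compound dose, delivered by pin transfer; Incubation: 1 h adhesion, overnight exposure; Measured by: fluorescence 485/525 nm; Read-out: fibronectin deposition inhibition.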
# MLL AF4-AF9 inh = blocks AF4 peptide binding to human AF9 | P42568 | AlphaScreen, biotin-AF4 peptide binding to FLAG-AF9 | inhibition, % at 10 µM | 350,000 tested, 0.47% active | AID 651704;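 active means every replicate reaching a set inhibition limit, whatever the replicate mean, cut at about 25% in these data; inconclusive means mean inhibition reaches that limit but some replicates miss it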;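 further: 0% = plate neutral control median and 100% = total signal loss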
# The depositor's hits bear a star; ? = inconclusive; / = no result given; ! = not confirmed by another sample. An excerpt weighted towards active compounds, which were near 2.1% of everything screened.
SMILES,ERp5 inh,PDI inh,ARNT-TACC3 inh,FGF22 binding,FN deposit inh,MLL AF4-AF9 inh
Cc1ccc(-n2c(SCC(=O)N3CCCc4ccccc43)nnc2-c2cccnc2)c(C)c1,-5,-3,-2,43*,-8,1
COc1ccc(S(=O)(=O)N(C)C[C@@H]2Oc3ccc(NC(=O)Cc4ccccc4)cc3C(=O)N([C@H](C)CO)C[C@H]2C)cc1,-1,/,-3,0,1,-1
CO[C@H]1CN(C)C(=O)c2cc(NC(C)=O)ccc2OC[C@H](C)N(CCc2ccccc2)C[C@@H]1C,9,/,-1,0,6,4
COc1ccc(C(=O)Oc2cccc3cccnc23)cc1[N+](=O)[O-],1,6,56*,0,-9,2
C=CCN1C(=O)/C(=C\C=C2\N(C)c3ccccc3C2(C)C)SC1=S,-4,-56,/,44*,8,-1
CC(C)CC#Cc1ccc2c(c1)O[C@@H](CN(C)C)[C@@H](C)CN([C@@H](C)CO)S2(=O)=O,-10,/,-20,0,8,3
Oc1ccccc1/C=N/Nc1nccnc1Cl,/,14,67*,/,7,/
CCCNC(=O)Cn1c(-c2ccc(F)cc2)cc(C(=O)OCC)c1C,3,?,/,43*,8,-3
CC(=O)Nc1ccc(N2C(=O)CSC2c2cccc([N+](=O)[O-])c2)cc1 (stereo not given),-3,9,1,44*,4,0
COc1cccc(CNC(=O)C2CCN(S(=O)(=O)c3ccc(-n4cnnn4)cc3)CC2)c1,2,-11,-68,43*,9,-2
Cc1ccc(S(=O)(=O)Nc2ccc3cn[nH]c3c2)cc1C,6,-5,/,44*,6,0
COc1ccc(NC(=O)N[C@H]2CC[C@H](CCNC(=O)c3ccccc3F)O[C@H]2CO)cc1,-1,/,-5,0,-1,-2
CN(CC(=O)Nc1ccc(F)cc1)C(=O)CSc1nc2ncc(Cl)cc2[nH]1,0,0,-22,43*,-8,-2
O=C(NC(=S)Nc1ccc(S(=O)(=O)Nc2nccs2)cc1)c1ccc(Br)o1,-4,-2,52*,0,/,1
CC(C)CC(N)c1csc(Nc2ccccn2)n1 (stereo not given),8,1,/,0,-1,3
CN(C)CC#Cc1ccc([C@H]2[C@H]3CN(C(=O)c4cccnc4)CC(=O)N3[C@H]2CO)cc1,1,/,/,/,/,35*
CCC(=O)N(C)C[C@H]1Oc2cc(-c3ccc(C#N)cc3)ccc2S(=O)(=O)N([C@@H](C)CO)C[C@@H]1C,85*,/,-8,0,6,-1
O=C(N[C@@H]1CC[C@@H](CCn2cc(-c3ccccn3)nn2)O[C@@H]1CO)c1ccc(F)cc1,-3,/,/,0,/,-2
C[C@@H]1CCCCO[C@@H](CN(C)C(=O)Nc2cccc3ccccc23)[C@@H](C)CN([C@H](C)CO)C(=O)c2cc(NS(=O)(=O)c3cccs3)ccc2O1,4,/,-4,-1,/,2
CNC[C@@H]1Oc2ccc(NC(=O)CCN3CCOCC3)cc2C(=O)N([C@H](C)CO)C[C@H]1C,/,/,/,/,-7,/
CN(C)C(CNC(=O)c1ccc(Br)cc1)c1ccco1 (stereo not given),-2,-6,-4,0,-9,1
CN(C)CC(=O)N1[C@H](C(=O)NC2CCCC2)[C@@H](CO)[C@@H]2Cn3c(ccc(-c4ccc(F)cc4)c3=O)[C@@H]21,-5,/,-7,0,/,-3
COCC(=O)Nc1ccc2c(c1)C(=O)N(C)[C@@H]1CC[C@H](CC(=O)NCCc3ccncc3)O[C@@H]1CO2,-2,/,12,0,-17,0
Cc1ccc(S(=O)(=O)Nc2ccc3c(c2)C(=O)N([C@@H](C)CO)C[C@@H](C)[C@H](CN(C)C(=O)CCCN(C)C)OCCCC[C@H](C)O3)cc1,-1,/,-10,0,-6,-2
COCC#Cc1ccc2c(c1)O[C@@H](CN(C)C(=O)C1CC1)[C@@H](C)CN([C@H](C)CO)S2(=O)=O,3,/,0,0,-17,-3
SMILES,ERp5 inh,PDI inh,ARNT-TACC3 inh,FGF22 binding,FN deposit inh,MLL AF4-AF9 inh
CC(C)N(C[C@H]1[C@H](c2ccccc2)[C@H](CO)N1S(C)(=O)=O)C(=O)CN(C)C,-1,/,0,0,-6,-1
Clc1ccc2ccc3cccnc3c2n1,5,-2,15,0,10,-2
COc1ccc(C(=O)C[n+]2cc(-c3ccc(OC)cc3)n3c2CCCC3)cc1,4,2,-5,43*!,10,1
COc1ccc(C(=O)N/C(=C\c2cn(C)c3ccccc23)C(=O)OCCN(C)C)cc1,1,5,7,28*,-2,3
COc1ccc(OCCCN2CCCCCC2)cc1,/,3,47*,/,/,/
CCCC#Cc1ccc([C@@H]2[C@H]3CN(C(=O)c4cccnc4)CC(=O)N3[C@H]2CO)cc1,6,/,/,/,-1,0
COc1ccccc1OCC(=O)NNC(=O)CCCC(=O)NNC(=O)COc1ccccc1OC,1,-2,-1,0,2,-6
CC(=O)Nc1nc2ccc(C(=O)NCCOC(=O)C3CCCCC3)cc2s1,-7,-17,-6,0,2,-4
COc1ccc(NS(=O)(=O)c2cccc(C(=O)N/N=C/c3c(F)c(F)c(F)c(F)c3F)c2)cc1,0,4,-5,0,3,2
COc1ccccc1-c1cn(CC[C@H]2CC[C@H](NC(=O)C3CC3)[C@H](CO)O2)nn1,6,/,-7,0,-3,5
CN1c2ccc(-c3cccc(F)c3)cc2[C@@H]2[C@@H](CCN2C(=O)C2CCC2)[C@H]1CO,5,/,/,/,4,9
COc1ccc(C(=O)Nc2nc(CC(=O)NCCc3cccc(OC)c3)cs2)cc1,2,-4,-6,0,0,-2
O=C(NC(CC1CCCCC1)C(=O)O)c1ccccc1 (stereo not given),-5,-2,-2,44*,-13,-3
COCC(=O)Nc1ccc2c(c1)C(=O)N(C)C[C@@H](OC)[C@@H](C)CN(C(=O)c1cnccn1)[C@@H](C)CO2,1,/,0,0,7,2
Cc1ccc(OCc2nc(-c3ccccn3)n[nH]2)cc1,/,0,/,/,/,/
Cc1cc(C)c(Cn2c(=O)n(CCCC(=O)NCc3ccco3)c(=O)c3sccc32)c(C)c1,/,3,-4,/,34*,/
N#CNC(=Nc1cccc(F)c1)SCc1cccc(F)c1,-3,-10,8,0,-4,-2
